The record followed here is ChEMBL document CHEMBL1126706, “Structure-activity relationship of N-[2-(dimethylamino)-6-[3-(5-methyl-4-phenyl-1H-imidazol-1-yl)propoxy] phenyl]-N'-pentylurea and analogues. Novel potent inhibitors of acyl-CoA:cholesterol O-acyltransferase with antiatherosclerotic activity” (J Med Chem, 1993).

Molecules are shown by their SMILES.

Assay [1] addresses T1, Acyl-CoA:cholesterol acyltransferase (Oryctolagus cuniculus, UniProt Q95214).
T1 sequence (Q95214 whole entry): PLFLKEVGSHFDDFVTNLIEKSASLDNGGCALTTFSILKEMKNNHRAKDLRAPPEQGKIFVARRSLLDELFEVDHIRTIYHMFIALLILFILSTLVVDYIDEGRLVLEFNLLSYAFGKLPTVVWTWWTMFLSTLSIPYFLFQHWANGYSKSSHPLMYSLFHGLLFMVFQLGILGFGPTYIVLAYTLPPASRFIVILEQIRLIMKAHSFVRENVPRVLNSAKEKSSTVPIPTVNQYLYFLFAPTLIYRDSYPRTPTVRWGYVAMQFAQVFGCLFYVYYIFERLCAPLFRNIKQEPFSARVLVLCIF
The assay is described as follows: Tested for inhibition against acyl coenzyme A:cholesterol acyltransferase from rabbit aorta homogenate. Type of assay: tissue-based.

In another assay the target is O-acyltransferase (Oryctolagus cuniculus, UniProt G1SFD9). The assay is described as follows: Tested for inhibition against acyl coenzyme A:cholesterol acyltransferase from rabbit intestine microsomes. Summed up:
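Intestinal mucosa microsomes from NZW rabbit (10000g then 105000g pellet, buffered sucrose pH 7.4). Endogenous cholesterol plus 40 μM [1-14C]oleoyl-CoA in K2HPO4 buffer pH 7.4 with 2.4 mg/mL BSA; compound preincubated 3 min at 37 °C, enzyme (8 mg protein/mL) added, 2 min reaction, chloroform/methanol 2:1 stop. IC50 from triplicate tubes per concentration.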

Assay [2] concerns Rattus norvegicus. The assay is described as follows: Tested for cholesterol lowering activity in rats after a dose of 10 mg/kg once a day for 5 days. In kind it is functional. Summed up: (§1)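 Male Sprague-Dawley rats, 5 weeks old, fed chow with 1% cholesterol and 0.5% cholic acid while given drug orally once daily as a suspension in 2% Sefuzol. Starved 5 h after last dose, bled from abdominal aorta under ether; serum total cholesterol measured enzymatically. Result as percent of control (n ≥ 4).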

For assay [3], the species on record is Rattus norvegicus. The assay is described as follows: Tested for hypocholesterolemic activity required to decrease serum total cholesterol. In kind it is functional. The method in brief:
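Male Sprague-Dawley rats (5 weeks) on 1% cholesterol/0.5% cholic acid chow; drug in 2% Sefuzol given orally once daily for 5 days. Serum total cholesterol measured enzymatically after 5 h fast. ED30 (mg/kg dose lowering serum cholesterol to 30% of control) read from dose-response curve of at least 3 doses, n = 4 or 5.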

Assay [4] relates to Oryctolagus cuniculus. The assay is described as follows: Tested for the plasma total cholesterol level in rabbit after administration of 0.2% (w/w) of drug for first 4 days. In kind it is functional, organism-based. The method in brief:
(§2)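 Male NZW rabbits (2.5-3.0 kg) were fed chow with 0.5% cholesterol and 0.5% olive oil, 100 g/day, for 8 weeks, then randomized by plasma cholesterol. Drug was mixed into the diet for 4 weeks, either 0.2% (w/w) for 4 days then 0.1%, or 0.1% throughout. Plasma total cholesterol was measured enzymatically in EDTA ear-vein blood. Mean ± SEM; Student's t test vs control.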

Assay [5] has as its system Rattus norvegicus. The assay is described as follows: Tested for cholesterol lowering activity in rats after a dose of 50 mg/kg once a day for 2 days. Type of assay: functional. Summed up: as §1
The species entered for assay [6] is Oryctolagus cuniculus. The assay is described as follows: Tested for the atheromatous lesion development in rabbit. Type of assay: functional. The method in brief:
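Male NZW rabbits (2.5-3.0 kg) fed 100 g/day chow with 0.5% cholesterol and 0.5% olive oil for 8 weeks, randomized by plasma cholesterol, then 4 weeks with drug mixed in diet (0.2% then 0.1% w/w, or 0.1% w/w). Thoracic aorta halved: one half formalin-fixed, Sudan IV-stained, stained area measured by image analysis; other half cholesterol content by TLC-FID. Mean ± SEM, 7-12 per group, Student's t test.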

Assay [7] has as its system Oryctolagus cuniculus. The assay is described as follows: Tested for the plasma total cholesterol level in rabbit after administration of 0.1% (w/w) of drug for first 4 days. Type of assay: functional, organism-based. Summed up: as §2
Assay [8] concerns Rattus norvegicus. The assay is described as follows: Tested for cholesterol lowering activity in rats after a dose of 30 mg/kg once a day for 5 days. Type of assay: functional. As to conditions: dose 10 mg/kg; in the assay text read “10 mg/kg” for “30 mg/kg”. The method in brief: as §1

Chain of O-acyltransferase (G1SFD9 1-524): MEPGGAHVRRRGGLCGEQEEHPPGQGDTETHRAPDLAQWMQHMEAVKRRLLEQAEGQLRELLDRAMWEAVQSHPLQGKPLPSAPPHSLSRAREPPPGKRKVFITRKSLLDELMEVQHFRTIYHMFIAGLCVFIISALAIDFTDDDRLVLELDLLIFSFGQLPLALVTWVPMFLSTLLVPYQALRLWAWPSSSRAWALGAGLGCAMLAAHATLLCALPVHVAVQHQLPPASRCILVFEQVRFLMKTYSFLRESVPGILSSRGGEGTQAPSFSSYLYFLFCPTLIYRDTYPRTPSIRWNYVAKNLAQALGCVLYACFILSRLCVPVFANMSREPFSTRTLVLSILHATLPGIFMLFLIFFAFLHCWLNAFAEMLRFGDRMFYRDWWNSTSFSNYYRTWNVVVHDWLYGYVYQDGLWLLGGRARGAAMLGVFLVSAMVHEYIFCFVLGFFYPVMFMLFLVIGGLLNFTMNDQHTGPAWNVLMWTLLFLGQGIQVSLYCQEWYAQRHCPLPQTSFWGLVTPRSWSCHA

What is called IC50 is the concentration that inhibits the measured activity by half. Read a high IC50 as lower potency. In the case of `CCCCCNC(=O)Nc1cccc(OCCCn2cnc(-c3ccccc3)c2C)c1N(C)C`, the IC50 in [1] was 3200 nM; against O-acyltransferase, 5800 nM.
With `CCCCCNC(=O)Nc1c(OCCCn2cnc(-c3cccc4ccccc34)c2)cccc1N(C)C`, the IC50 in assay [1] came out at 1550 nM; against O-acyltransferase it was 65 nM. In the assay on Rattus norvegicus [2], the Cholesterol reduction is -30%.
In the case of `CCCCCNC(=O)Nc1c(OCCCn2cnc(-c3ccccc3)c2)cccc1N(C)C`, the IC50 in assay [1] worked out at 160 nM; on O-acyltransferase, 31 nM. For the same compound, the ED30 in the assay filed under Rattus norvegicus [3] amounted to 14 mg/kg. The Plasma total cholesterol in the assay on Oryctolagus cuniculus [4] was 830 mg/dL. Moreover, the Cholesterol reduction in the assay with Rattus norvegicus [5] is given as -51%. The compound further had a Surface involvement in the assay filed under Oryctolagus cuniculus [6] of 22.8%.
As for `CN(C)c1cccc(OCCCn2cnc(-c3ccccc3)c2)c1NC(=O)NC(C)(C)C`, the results for the IC50 (in assay [1]; against O-acyltransferase) were 990 nM and 130 nM, respectively. Moreover, the Cholesterol reduction in the assay on Rattus norvegicus [5] was -12%.
For the compound `CCCCCCNC(=O)Nc1c(OCCCn2cnc(-c3ccccc3)c2)cccc1N(C)C`, the IC50 in assay [1] was 50 nM; against O-acyltransferase it was 60 nM. The compound further had an ED30 in the assay listed under Rattus norvegicus [3] of 1.3 mg/kg. In the assay on Oryctolagus cuniculus [4], the Plasma total cholesterol was 924 mg/dL. In addition, the Cholesterol reduction with Rattus norvegicus [5] is recorded as -57%. The compound further came in with a Surface involvement in the assay filed under Oryctolagus cuniculus [6] of 30.6%.
Take `CCCCCNC(=O)Nc1c(OCCCCn2cnc(-c3ccccc3)c2)cccc1N(C)C`: the figures for the IC50 (in assay [1]; against O-acyltransferase) were 780 nM and 160 nM, respectively.
Regarding `CCCCCNC(=O)Nc1c(OCCCn2nc3ccccc3n2)cccc1N(C)C`, the figures for the IC50 (in [1]; against O-acyltransferase) were 290 nM and 770 nM, respectively. Besides, the Cholesterol reduction in the assay on Rattus norvegicus [2] is on record as -3.4%.
On to `CCCCCN(C)C(=O)Nc1c(OCCCn2cnc(-c3ccccc3)c2)cccc1N(C)C`, for which the IC50 in assay [1] came to 280 nM; at O-acyltransferase it was 550 nM.
In the same order, the values of `CCCCCNC(=O)Nc1c(OCCn2cnc(-c3ccccc3)c2)cccc1N(C)C` are 1400 nM and 170 nM.
In the case of `CCCCCNC(=O)Nc1c(CCCCn2cnc(-c3ccccc3)c2C)cccc1N(C)C`, the values for the IC50 (in assay [1]; at O-acyltransferase) were 140 nM and 170 nM, respectively. The Cholesterol reduction in the assay with Rattus norvegicus [2] was -37%.
In the same order, the values of `CCCCCNC(=O)Nc1c(OCCCNCCc2ccccc2)cccc1N(C)C` are 3440 nM, 960 nM and -18%.
In the same order, the values of `CCCCCNC(=O)Nc1c(OCCCn2cnc(-c3ccc(CCCC)cc3)c2)cccc1N(C)C` are 430 nM, 54 nM and -46%.
For the compound `CN(C)c1cccc(OCCCn2cnc(-c3ccccc3)c2)c1NC(=O)NC1CCCC1`, the IC50 in assay [1] was 3530 nM; against O-acyltransferase it was 240 nM. Besides, the Cholesterol reduction in the assay on Rattus norvegicus [5] was -24%.
As to `CCNC(=O)Nc1c(OCCCn2cnc(-c3ccccc3)c2)cccc1N(C)C`, the IC50 in assay [1] was greater than 10000 nM; on O-acyltransferase, 870 nM. Also, the Cholesterol reduction in the assay with Rattus norvegicus [5] worked out at 2%.
Consider `CCCCCNC(=O)Nc1c(OCCCn2ncc(-c3ccccc3)n2)cccc1N(C)C`, for which the IC50 in assay [1] was determined as 180 nM; against O-acyltransferase, 32 nM. The Cholesterol reduction with Rattus norvegicus [2] is reported as -32%.
Take `CCCCCNC(=O)Nc1c(OCCCn2cnc3ccccc32)cccc1N(C)C`: the IC50 in [1] came out at 620 nM; on O-acyltransferase, 180 nM. Moreover, the Cholesterol reduction with Rattus norvegicus [2] was -12%.
For `CCCCCNC(=O)Nc1c(OCCCn2cc(-c3ccc(OC)cc3)nc2C)cccc1N(C)C`, the IC50 in assay [1] amounted to 730 nM; against O-acyltransferase it was 160 nM. In addition, the Cholesterol reduction in the assay on Rattus norvegicus [2] is -15%.
Turning to `CCCCCNC(=O)N(C)c1c(OCCCn2cnc(-c3ccccc3)c2)cccc1N(C)C`, the IC50 in assay [1] stood at 400 nM; at O-acyltransferase it was 930 nM.
For the compound `CCCCCNC(=O)Nc1c(OCCCN2CCC(c3ccccc3)CC2)cccc1N(C)C`, the IC50 in [1] is 470 nM; on O-acyltransferase, 340 nM. Moreover, in the assay on Rattus norvegicus [2], the Cholesterol reduction is given as -27%.
As to `CCCCCNC(=O)Nc1c(OCCCn2cnc(C)c2-c2ccccc2)cccc1N(C)C`, the IC50 amounted to 210 nM in [1] and 85 nM against O-acyltransferase. Moreover, the Cholesterol reduction in the assay on Rattus norvegicus [2] is listed as -46%.
Consider `CCCCCNC(=O)Nc1cc(OCCCn2cnc(-c3ccccc3)c2C)ccc1N(C)C`, for which the IC50 (in assay [1]; on O-acyltransferase) was 410 nM throughout.
As for `CN(C)c1cccc(OCCCn2cnc(-c3ccccc3)c2)c1NC(=O)NC1CCCCC1`, the figures for the IC50 (in assay [1]; against O-acyltransferase) were 1070 nM and 73 nM, respectively. Also, the Cholesterol reduction in the assay with Rattus norvegicus [5] is -42%.
As to `CCCCCC(=O)Nc1c(OCCCn2cnc(-c3ccccc3)c2)cccc1N(C)C`, the IC50 in assay [1] stood at 100 nM; against O-acyltransferase it was 200 nM. Besides, the Cholesterol reduction with Rattus norvegicus [5] came to 3%.
For `CCCCNC(=O)Nc1c(OCCCn2cnc(-c3ccccc3)c2)cccc1N(C)C`, the IC50 in assay [1] amounted to 810 nM; at O-acyltransferase it was 140 nM. This compound also returned an ED30 in the assay filed under Rattus norvegicus [3] of 75 mg/kg. In addition, the Plasma total cholesterol in the assay with Oryctolagus cuniculus [4] came to 1190 mg/dL. In the assay on Rattus norvegicus [5], the Cholesterol reduction was -37%. For the same compound, the Surface involvement in the assay listed under Oryctolagus cuniculus [6] was 23.5%.
Turning to `CCCNC(=O)Nc1c(OCCCn2cnc(-c3ccccc3)c2)cccc1N(C)C`, the IC50 came out at 7230 nM in [1] and 660 nM at O-acyltransferase.
In the case of `CCCCCNC(=O)Nc1c(N(C)C)ccc(C)c1OCCCn1cnc(-c2ccccc2)c1`, the results for the IC50 (in [1]; on O-acyltransferase) were 250 nM and 410 nM, respectively.
The compound `CCCCCNC(=O)Nc1c(OCCCn2cnc(-c3ccccc3)c2C)cccc1N(C)C` yielded an IC50 in assay [1] of 110 nM. In the assay listed under Rattus norvegicus [3], this compound yielded an ED30 of 4.5 mg/kg. In the assay with Oryctolagus cuniculus [7], this compound registered a Plasma total cholesterol of 800 mg/dL. Also, the Cholesterol reduction in the assay on Rattus norvegicus [2] is listed as -49%. Besides, the Surface involvement in the assay listed under Oryctolagus cuniculus [6] is listed as 21%.
With `CCCCCNC(=O)Nc1c(SCCCn2cnc(-c3ccccc3)c2C)cccc1N(C)C`, the IC50 in [1] came to 58 nM; against O-acyltransferase, 56 nM.
As for `CCCCCNC(=O)Nc1c(OCCCn2cnc(-c3ccc(OC)cc3)c2)c(Br)cc(Br)c1N(C)C`, the figures for the IC50 (in assay [1]; on O-acyltransferase) were 1300 nM and 2400 nM, respectively.
`CCCCCNC(=O)Nc1c(OCCCN2CCN(c3ccccc3)CC2)cccc1N(C)C` yielded an IC50 in assay [1] of 180 nM. Also, the Cholesterol reduction in the assay on Rattus norvegicus [2] is recorded as -44%.
Take `CCCCCNC(=O)Nc1c(OCCCn2nnc(-c3ccccc3)n2)cccc1N(C)C`: the IC50 turned out to be 230 nM in assay [1] and 23 nM against O-acyltransferase. For the same compound, the Cholesterol reduction in the assay with Rattus norvegicus [2] is on record as -48%.
As to `CCCCCNC(=O)Nc1c(OCCCn2cnc(-c3ccccc3)c2C)ncnc1N(C)C`, the results for the IC50 (in assay [1]; at O-acyltransferase) were 11000 nM and 5500 nM, respectively.
With `CCCCCNC(=O)Nc1c(NCCCn2cnc(-c3ccccc3)c2C)cccc1N(C)C`, the results for the IC50 (in assay [1]; against O-acyltransferase) were 2200 nM and 470 nM, respectively.
Turning to `CCCCCNC(=O)Nc1c(OCCCn2ccnc2-c2ccccc2)cccc1N(C)C`, the IC50 stood at 480 nM in assay [1] and 380 nM against O-acyltransferase. The Cholesterol reduction with Rattus norvegicus [8] is recorded as -12%.
As for `CCCCCNC(=O)Nc1c(OCCCn2cnc(-c3ccc(OC)cc3)c2)cccc1N(C)C`, the IC50 amounted to 1330 nM in assay [1] and 59 nM against O-acyltransferase. Besides, in the assay on Rattus norvegicus [2], the Cholesterol reduction is given as -36%.
Turning to `CCCCCCNc1c(OCCCn2cnc(-c3ccccc3)c2)cccc1N(C)C`, the values for the IC50 (in assay [1]; against O-acyltransferase) were 3300 nM and 11000 nM, respectively.
In the same order, the values of `CCCCCNC(=O)Nc1ccc(OCCCn2cnc(-c3ccccc3)c2C)cc1N(C)C` are 1500 nM and 2400 nM.
